Assay [1] relates to RPT. In words: Induction of Mitochondrial biogenesis in rabbit RPT cells at 10 to 3000 nM after 24 hrs by FCCP-OCR assay relative to control. Format: functional, cell-based. Conditions: Oryctolagus cuniculus. The method in brief:
(§1)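 Primary cultures of rabbit renal proximal tubule cells, grown under improved conditions favouring aerobic respiration, were exposed to compound (10–3,000 nM) for 24 h. FCCP-uncoupled oxygen consumption rate was then read on a Seahorse XF-96. Plates included vehicle (DMSO <0.5%), SRT1720 10 μM positive control and blanks. Results are expressed as a ratio or percent fold change versus DMSO, mean ± s.e.m., N=4. A ratio >1.15 was classed as MB.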

Assay [2] relates to RPT. In words: Induction of Mitochondrial biogenesis in rabbit RPT cells after 24 hrs by FCCP-OCR assay relative to control. Format: functional, cell-based. To be noted: Oryctolagus cuniculus. The method in brief:
as §1

Assay [3] concerns the target Beta-2 adrenergic receptor (Homo sapiens, UniProt P07550). Briefly: Binding affinity to beta-2 adrenergic receptor (unknown origin) at 1 to 10000 nM.

Calls of active or inactive are those of the source. The calls are words filed in the database; no cut-off is given here.

Beta-2 adrenergic receptor, sequence (P07550 whole entry): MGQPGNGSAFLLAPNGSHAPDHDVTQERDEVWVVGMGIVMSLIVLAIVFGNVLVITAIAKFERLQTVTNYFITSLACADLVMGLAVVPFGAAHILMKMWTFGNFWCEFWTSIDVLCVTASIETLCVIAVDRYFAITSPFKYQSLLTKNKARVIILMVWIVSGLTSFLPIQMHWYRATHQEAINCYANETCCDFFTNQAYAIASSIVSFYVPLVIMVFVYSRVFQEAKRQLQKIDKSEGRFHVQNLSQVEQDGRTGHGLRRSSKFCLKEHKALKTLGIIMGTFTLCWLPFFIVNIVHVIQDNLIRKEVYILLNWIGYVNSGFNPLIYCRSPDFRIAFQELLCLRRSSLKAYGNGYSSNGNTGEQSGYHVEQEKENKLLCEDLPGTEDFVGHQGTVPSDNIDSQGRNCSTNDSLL

As to `CC(C)(C)NCC(O)c1cc(Cl)c(N)c(Cl)c1` (stereo unspecified), the result in the assay with RPT [1] was inactive.
`CC(C)(C)NCC(O)c1cc(O)cc(O)c1` (stereo unspecified): the outcome in the assay on RPT [2] was Active.
For the compound `CC(C)NCC(O)c1ccc(O)c(O)c1` (stereo unspecified), the outcome in the assay on RPT [1] was inactive.
Still for that read-out and setting: next, `CC(Cc1ccc(O)cc1)NCC(O)c1cc(O)cc(O)c1` (stereo unspecified): “Active”; `CNCCC(Oc1ccccc1OC)c1ccccc1` (stereo unspecified): “Active”; `CNCC[C@@H](Oc1ccccc1C)c1ccccc1`: “Active”.
Consider `C[C@@H](NCCc1ccc(O)cc1)[C@@H](O)c1ccc(O)cc1` (relative stereo) [rel-RITODRINE], for which the affinity in assay [3], expressed as Kd, was 0.501 nM. The result with RPT [2] was Active.
In the same order, the values of `CCC(NC1CCCC1)C(O)c1ccc(O)c(O)c1` (stereo unspecified) [CYCLOPENTYLBUTANEPHARINE] are 10 nM and “Active”.
Turning to `CCC(NC(C)C)C(O)c1ccc(O)c(O)c1` (stereo unspecified) [ISOETHARINE], in assay [3], the Kd (commonly the equilibrium constant for the complex coming apart) was 1000 nM. For the same compound, in the assay with RPT [1], the result was inactive.
For `CC(C)NCC(O)c1cc(O)cc(O)c1` (stereo unspecified) [METAPROTERENOL], in assay [3], binding was characterised by a dissociation constant (Kd) of 501 nM. The result with RPT [2] was Active.
Compound `CCC(NC(C)C)C(O)c1ccc(O)c2[nH]c(=O)ccc12` (stereo unspecified) [PROCATEROL] gave a Kd in assay [3] of 79.4 nM. In addition, the result in the assay with RPT [1] was Active.

The record behind these values is ChEMBL document CHEMBL2424620, “β2-Adrenoceptor agonists in the regulation of mitochondrial biogenesis” (Bioorg Med Chem Lett, 2013).
